From ChEMBL document CHEMBL3792345, “Isoquinoline-1,3-diones as Selective Inhibitors of Tyrosyl DNA Phosphodiesterase II (TDP2)” (J Med Chem, 2016)
Calls of active or inactive are those of the source.

Columns and labels:
[1] = biological target: T1, Tyrosyl-DNA phosphodiesterase 2 (Homo sapiens, UniProt O95551); assay: Inhibition of recombinant human TDP2 using 18-mer single stranded oligonucleotide DNA as substrate incubated for 15 mins by PAGE assay
T1 sequence (O95551 whole entry): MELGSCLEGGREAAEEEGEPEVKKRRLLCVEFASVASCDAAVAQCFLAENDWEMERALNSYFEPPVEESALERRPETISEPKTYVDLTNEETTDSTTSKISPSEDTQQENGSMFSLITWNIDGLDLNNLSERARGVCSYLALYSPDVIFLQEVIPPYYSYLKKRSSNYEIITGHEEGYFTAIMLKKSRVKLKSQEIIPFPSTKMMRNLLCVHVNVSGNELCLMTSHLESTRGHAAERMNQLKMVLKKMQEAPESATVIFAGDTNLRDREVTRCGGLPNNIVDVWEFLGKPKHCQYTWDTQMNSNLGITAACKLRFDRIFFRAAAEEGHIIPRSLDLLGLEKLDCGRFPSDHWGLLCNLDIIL
How it was run: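 1 nM TY18 substrate (α³²P-cordycepin-3′-labelled 18-mer ssDNA) with 25 pM recombinant human TDP2, 15 min at room temperature in LMP2 buffer (pH 7.5, 5 mM MgCl₂). Dose–response at 1.4, 4.1, 12.3, 37, 111 μM, resolved on gels. IC50 is mean ± SD of at least three independent experiments.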

[2] = biological target: T2, Tyrosyl-DNA phosphodiesterase 1 (Homo sapiens, UniProt Q9NUW8); assay: Inhibition of recombinant TDP1 (unknown origin) using 5'-[32P]-labeled single stranded oligonucleotide DNA containing 3'-phophotyrosine (N14Y) as substrate at 111 uM incubated for 15 mins by PAGE assay
[3] = biological target: T1, Tyrosyl-DNA phosphodiesterase 2; assay: Inhibition of human TDP2 expressed in DT40 cells (TDP2-knockout) using 18-mer single stranded oligonucleotide DNA as substrate incubated for 15 mins by PAGE assay
How it was run: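 Extract from 1 × 10⁷ TDP2−/− DT40 cells complemented with human TDP2, prepared as the TDP1 extracts. 1 nM TY18 substrate (α³²P-cordycepin-3′-labelled 18-mer) with 5 μg/mL extract ± inhibitor, 15 min at room temperature. Products resolved on gel.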

[4] = Cytotoxicity against chicken DT40 knockout cells expressing human TDP2 after 72 hrs by ATPlite assay; assay type: functional; conditions: Gallus gallus, DT40, 72 h
How it was run: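 DT40 cells lacking endogenous TDP2 and complemented with human TDP2, following an earlier protocol. For synergy, the compound was combined with different etoposide concentrations.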

Gallus gallus = species on record: Gallus gallus; assay: Potentiation of ETP-induced cytotoxicity against chicken DT40 knockout cells expressing human TDP2 after 72 hrs by ATPlite assay; assay type: functional, cell-based
How it was run: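 DT40 cells lacking endogenous TDP2 and complemented with human TDP2, following an earlier protocol. CC90 is the concentration killing 90% of cells, measured without etoposide. For synergy, the compound was combined with different etoposide concentrations.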

[5] = biological target: T2, Tyrosyl-DNA phosphodiesterase 1; assay: Inhibition of recombinant TDP1 (unknown origin) using 5'-[32P]-labeled single stranded oligonucleotide DNA containing 3'-phophotyrosine (N14Y) as substrate incubated for 15 mins by PAGE assay
[6] = biological target: T2, Tyrosyl-DNA phosphodiesterase 1; assay: Inhibition of human TDP1 expressed in DT40 cells (TDP1-knockout) using N14Y single stranded oligonucleotide DNA as substrate incubated for 15 mins by PAGE assay

T2 sequence (Q9NUW8 whole entry): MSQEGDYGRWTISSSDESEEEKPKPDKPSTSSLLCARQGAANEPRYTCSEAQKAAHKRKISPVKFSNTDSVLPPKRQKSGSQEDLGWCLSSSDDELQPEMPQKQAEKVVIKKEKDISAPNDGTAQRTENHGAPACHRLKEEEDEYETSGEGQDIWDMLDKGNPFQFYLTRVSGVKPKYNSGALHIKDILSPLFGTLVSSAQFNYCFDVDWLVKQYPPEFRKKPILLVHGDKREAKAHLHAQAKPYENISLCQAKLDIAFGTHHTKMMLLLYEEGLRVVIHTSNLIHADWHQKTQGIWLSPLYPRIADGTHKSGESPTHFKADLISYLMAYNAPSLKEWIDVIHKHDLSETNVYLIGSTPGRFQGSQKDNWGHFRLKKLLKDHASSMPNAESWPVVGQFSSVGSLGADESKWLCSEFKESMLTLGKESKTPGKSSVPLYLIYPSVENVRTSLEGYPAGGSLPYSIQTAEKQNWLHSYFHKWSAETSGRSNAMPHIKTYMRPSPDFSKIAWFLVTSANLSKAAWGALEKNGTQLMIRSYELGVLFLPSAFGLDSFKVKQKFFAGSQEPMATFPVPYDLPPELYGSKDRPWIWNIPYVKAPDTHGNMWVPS

SMILES	IC50 [1] [µM]	inhibition [2]	IC50 [3] [µM]	IC50 [5] [µM]	IC50 [6] [µM]	CC90 [4] [µM]	Activity (Gallus gallus)
O=C1Cc2cc(-c3cccc([N+](=O)[O-])c3)ccc2C(=O)N1	10	inactive	25	–	–	–	–
O=C1NC(=O)c2ccc(Br)c3cccc1c23	> 111	inactive	–	–	–	–	–
O=C1Cc2cc(-c3cccc(C(=O)O)c3)ccc2C(=O)N1	21	inactive	42	–	–	–	–
O=C1Cc2cccc(-c3cccc([N+](=O)[O-])c3)c2C(=O)N1	19	inactive	–	–	–	–	–
O=C1Cc2c(Br)cccc2C(=O)N1	> 37	inactive	–	–	–	–	–
CCOC(=O)C1C(=O)NC(=O)c2ccc(Br)cc21 (configuration not stated)	14	inactive	–	–	–	–	–
O=C1Cc2ccc(-c3cccc([N+](=O)[O-])c3)cc2C(=O)N1	11	inactive	–	–	–	–	–
C=CC(=O)Nc1cccc(-c2ccc3c(c2)C(=O)NC(=O)C3)c1	11	inactive	–	–	–	–	–
Nc1cccc(-c2ccc3c(c2)C(=O)NC(=O)C3)c1	> 111	inactive	–	–	–	–	–
O=C1Cc2cc(I)ccc2C(=O)N1	7.6	inactive	9.3	–	–	9.5	inactive
O=C1Cc2cc(-c3ccco3)ccc2C(=O)N1	10	–	25	> 111	> 111	–	inactive
O=C1Cc2cc(-c3cccc(O)c3)ccc2C(=O)N1	13	inactive	35	–	–	–	–
O=C1Cc2cc([N+](=O)[O-])ccc2C(=O)N1	19	inactive	–	–	–	–	–
COc1ccc(-c2ccc3c(c2)CC(=O)NC3=O)cc1F	3	inactive	4.3	–	–	–	–
O=C1Cc2cc(-c3ccc(F)c(Cl)c3)ccc2C(=O)N1	4.1	inactive	5.3	–	–	–	–
O=C1Cc2ccc(-c3ccc(O)cc3)cc2C(=O)N1	14	inactive	–	–	–	–	–
O=C1Cc2cc(-c3cccc(Cl)c3)ccc2C(=O)N1	5.6	inactive	3.3	–	–	–	–
CS(=O)(=O)Nc1ccc(-c2ccc3c(c2)CC(=O)NC3=O)cc1	1.9	inactive	2.2	–	–	–	–
NC(=O)c1cccc(-c2ccc3c(c2)CC(=O)NC3=O)c1	16	inactive	–	–	–	–	–
O=C1Cc2c(cccc2-c2cccc([N+](=O)[O-])c2)C(=O)N1	> 37	inactive	–	–	–	–	–

SMILES	IC50 [1] [µM]	inhibition [2]	IC50 [3] [µM]	IC50 [5] [µM]	IC50 [6] [µM]	CC90 [4] [µM]	Activity (Gallus gallus)
O=c1[nH]c(=O)c2ccc(-c3ccccc3)cc2[nH]1	> 111	inactive	–	–	–	–	–
O=C1Cc2ccc(I)cc2C(=O)N1	9.8	inactive	–	–	–	–	–
O=C1Cc2cc(Br)ccc2C(=O)N1	11	inactive	–	–	–	–	–
O=C1Cc2cc(-c3nc4ccccc4s3)ccc2C(=O)N1	5.1	inactive	11	–	–	12	inactive
COc1ccc(OC)c(-c2ccc3c(c2)CC(=O)NC3=O)c1	16	inactive	–	–	–	–	–
O=C1Cc2cc(C(=O)O)ccc2C(=O)N1	> 111	inactive	–	–	–	–	–
O=C1Cc2cc(-c3ccccc3C(=O)O)ccc2C(=O)N1	> 111	inactive	–	–	–	–	–
Nc1cccc(-c2ccc3c(c2)CC(=O)NC3=O)c1	42	inactive	55	–	–	–	–
O=C1Cc2cc(-c3ccco3)ccc2C(=O)N1O	> 111	–	–	> 111	–	–	–
O=C1Cc2cc(-c3cccnc3)ccc2C(=O)N1	16	inactive	23	–	–	–	–
Nc1c2c(nn1-c1ccccn1)CC(=O)NC2=O	> 111	inactive	–	–	–	–	–
O=C1Cc2c(cccc2-c2ccco2)C(=O)N1	> 111	inactive	–	–	–	–	–
O=C1Cc2ccc(C(=O)O)cc2C(=O)N1	3	inactive	5.2	–	–	> 50	inactive
CS(=O)(=O)Nc1cccc(-c2ccc3c(c2)CC(=O)NC3=O)c1	18	inactive	25	–	–	–	–
O=C1Cc2cccc(-c3cccc(O)c3)c2C(=O)N1	26	inactive	–	–	–	–	–
O=C1Cc2ccc(C(=O)c3cccc([N+](=O)[O-])c3)cc2C(=O)N1	5.4	inactive	–	–	–	–	–
O=C1Cc2cc(-c3ccc(C(=O)O)cc3)ccc2C(=O)N1	30	inactive	–	–	–	–	–
Nc1c2c(nn1-c1ccc(F)cc1)CC(=O)NC2=O	> 111	inactive	–	–	–	–	–
O=C1Cc2ccc(-c3cccc(O)c3)cc2C(=O)N1	15	inactive	–	–	–	–	–

Continued, in another order:

IC50 [1] [µM]	inhibition [2]	IC50 [3] [µM]	IC50 [5] [µM]	IC50 [6] [µM]	SMILES	CC90 [4] [µM]	Activity (Gallus gallus)
25	inactive	–	–	–	O=C1Cc2ccccc2C(=O)N1	–	–
7.5	inactive	2.6	–	–	O=C1Cc2cccc(I)c2C(=O)N1	–	–
5.5	inactive	15	–	–	CC(=O)c1cccc(-c2ccc3c(c2)CC(=O)NC3=O)c1	–	–
11	inactive	–	–	–	O=C1Cc2cc(C(=O)c3cccc([N+](=O)[O-])c3)ccc2C(=O)N1	–	–
4.5	inactive	5.5	–	–	O=C1Cc2cc(-c3ccc(F)cc3F)ccc2C(=O)N1	–	–
> 111	inactive	–	–	–	Nc1c2c(nn1-c1ccccc1)CC(=O)NC2=O	–	–
10	inactive	–	–	–	C=CC(=O)Nc1ccc(-c2ccc3c(c2)CC(=O)NC3=O)cc1	–	–
23	inactive	> 111	–	–	O=C1Cc2cc(-c3ccccc3)ccc2C(=O)N1	–	–
> 37	inactive	–	–	–	COc1cccc(OC)c1-c1ccc2c(c1)CC(=O)NC2=O	–	–
1.7	inactive	3.2	–	–	O=C1Cc2ccc(-c3cccc(Cl)c3)cc2C(=O)N1	–	–
7	inactive	3.5	–	–	O=C1Cc2cc(C(F)(F)F)ccc2C(=O)N1	–	–
4.5	inactive	–	–	–	CS(=O)(=O)Nc1cccc(-c2ccc3c(c2)C(=O)NC(=O)C3)c1	–	–
> 111	inactive	–	–	–	CC(=O)Nc1c2c(nn1-c1ccccc1)CC(=O)NC2=O	–	–
20	inactive	–	–	–	O=C1Cc2ccc(-c3cccnc3)cc2C(=O)N1	–	–
7.1	inactive	–	–	–	O=C1Cc2ccc(-c3ccc(Br)cc3)cc2C(=O)N1	–	–
6.4	inactive	4.5	–	–	O=C1Cc2cc(-c3ccc(Cl)cc3)ccc2C(=O)N1	–	–
> 111	inactive	–	–	–	O=C1Cc2cc(Cc3ccccc3)ccc2C(=O)N1	–	–
> 111	inactive	–	–	–	O=C1Cc2cc(-c3cccc(-c4ccccc4)c3)ccc2C(=O)N1	–	–
36	inactive	40	–	–	Nc1ccc(-c2ccc3c(c2)CC(=O)NC3=O)cc1	–	–
> 111	inactive	–	–	–	O=C1Cc2ccc(-c3ccco3)cc2C(=O)N1O	–	–
8	inactive	6.5	–	–	O=C1Cc2cc(-c3cccc(Br)c3)ccc2C(=O)N1	–	–
3.2	inactive	2.7	–	–	O=C1Cc2cc(-c3ccc(C(F)(F)F)cc3)ccc2C(=O)N1	–	–
13	inactive	50	–	–	O=C1Cc2ccc(-c3ccco3)cc2C(=O)N1	–	–
> 111	inactive	–	–	–	O=C1NC(=O)c2ccc(-c3ccco3)c3cccc1c23	–	–
9.3	inactive	> 111	–	–	O=C1Cc2cc(-c3cnc4ccccc4c3)ccc2C(=O)N1	–	–
